Laboratory results from ChEMBL document CHEMBL1158122, “Anti-inflammatory, anti-tumor-promoting, and cytotoxic activities of constituents of marigold (Calendula officinalis) flowers” (J Nat Prod, 2006).

Tests used:
Raji [1] = test: Inhibition of TPA-induced EBV-early antigen activation in human Raji cells at 10 molar ratio relative to TPA; format: cell-based; set-up: scale not given: the % may be the effect or the level left; conditions: human gammaherpesvirus 4
[2] = Cytotoxicity against human Raji cells assessed as cell viability at 10 molar ratio; format: cell-based; conditions: read-out: Activity
Method in brief: (§1)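 Raji cells were treated with 32 pmol TPA to induce EBV early antigen activation. The test agent was added at 10, 100, 500 or 1000 mol ratio relative to TPA, and Raji cell viability was measured alongside EA activation.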

[3] = Inhibition of TPA-induced EBV-early antigen activation in human Raji cells relative to TPA; format: cell-based, human gammaherpesvirus 4
Raji [4] = test: Inhibition of TPA-induced EBV-early antigen activation in human Raji cells at 1000 molar ratio relative to TPA; format: cell-based; set-up: scale not given: the % may be the effect or the level left; conditions: human gammaherpesvirus 4
Mus musculus = test: Antiinflammatory activity against TPA-induced ear edema in mouse; format: functional
Method in brief: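 Specific-pathogen-free female ICR mice were housed five per cage at 24 ± 2 °C. Inflammation was induced on the ear with TPA at 1 µg/ear, and the test agent was applied per ear. Ear edema inhibition was expressed as ID50 in mg per ear.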

[5] = Cytotoxicity against human Raji cells assessed as cell viability at 500 molar ratio; format: cell-based; conditions: read-out: Activity; method in brief: as §1
[6] = Cytotoxicity against human Raji cells assessed as cell viability at 1000 molar ratio; format: cell-based; conditions: read-out: Activity; method in brief: as §1
[7] = Cytotoxicity against human Raji cells assessed as cell viability at 100 molar ratio; format: cell-based; conditions: read-out: Activity; method in brief: as §1
Raji [8] = test: Inhibition of TPA-induced EBV-early antigen activation in human Raji cells at 100 molar ratio relative to TPA; format: cell-based; set-up: scale not given: the % may be the effect or the level left; conditions: human gammaherpesvirus 4
Raji [9] = test: Inhibition of TPA-induced EBV-early antigen activation in human Raji cells at 500 molar ratio relative to TPA; format: cell-based; set-up: scale not given: the % may be the effect or the level left; conditions: human gammaherpesvirus 4

| SMILES | IC50 [3] [molar ratio] | Activity (Raji [1]) [%] | viability at 10 molar ratio [2] [%] | Activity (Raji [4]) [%] | ID50 (Mus musculus) [mg] | viability at 500 molar ratio [5] [%] | viability at 1000 molar ratio [6] [%] | viability at 100 molar ratio [7] [%] | Activity (Raji [8]) [%] | Activity (Raji [9]) [%] |
| --- | --- | --- | --- | --- | --- | --- | --- | --- | --- | --- |
| CCCCOC(=O)[C@H]1O[C@@H](O[C@H]2CC[C@]3(C)[C@H]4CC=C5[C@@H]6CC(C)(C)CC[C@]6(C(=O)O[C@@H]6O[C@H](CO)[C@@H](O)[C@H](O)[C@H]6O)CC[C@@]5(C)[C@]4(C)CC[C@H]3C2(C)C)[C@H](O[C@@H]2O[C@H](CO)[C@@H](O)[C@H](O)[C@H]2O)[C@@H](O[C@@H]2O[C@H](CO)[C@H](O)[C@H](O)[C@H]2O)[C@@H]1O | 480 | 100 | > 80 | 10.6 | 0.06 | > 80 | 70 | > 80 | 71.6 | 43.2 |
| COc1cc(-c2oc3cc(O)cc(O)c3c(=O)c2O[C@@H]2O[C@H](CO)[C@@H](O)[C@H](O)[C@H]2O[C@@H]2O[C@@H](C)[C@H](O)[C@@H](O)[C@H]2O)ccc1O | 574 | 100 | > 80 | 14.1 | – | > 80 | 70 | > 80 | 81.1 | 60 |
| COC(=O)[C@H]1O[C@@H](O[C@H]2CC[C@]3(C)[C@H]4CC=C5[C@@H]6CC(C)(C)CC[C@]6(C(=O)O[C@@H]6O[C@H](CO)[C@@H](O)[C@H](O)[C@H]6O)CC[C@@]5(C)[C@]4(C)CC[C@H]3C2(C)C)[C@H](O)[C@@H](O[C@@H]2O[C@H](CO)[C@H](O)[C@H](O)[C@H]2O)[C@@H]1O | 480 | 100 | > 80 | 14.4 | 0.1 | > 80 | 70 | > 80 | 74.3 | 52.1 |
| COc1ccc2c(c1)c(CC(=O)O)c(C)n2C(=O)c1ccc(Cl)cc1 [INDOMETHACIN] | – | – | – | – | 0.3 | – | – | – | – | – |
| CCCCOC(=O)[C@H]1O[C@@H](O[C@H]2CC[C@]3(C)[C@H]4CC=C5[C@@H]6CC(C)(C)CC[C@]6(C(=O)O[C@@H]6O[C@H](CO)[C@@H](O)[C@H](O)[C@H]6O)CC[C@@]5(C)[C@]4(C)CC[C@H]3C2(C)C)[C@H](O)[C@@H](O[C@@H]2O[C@H](CO)[C@H](O)[C@H](O)[C@H]2O)[C@@H]1O | 471 | 100 | > 80 | 5.4 | 0.06 | > 80 | 70 | > 80 | 70.1 | 41.5 |
| C[C@]12CCC(=O)C=C1CC[C@@H]1[C@@H]2[C@@H](O)C[C@@]2(C)[C@H]1CC[C@]2(O)C(=O)CO [HYDROCORTISONE] | – | – | – | – | 0.03 | – | – | – | – | – |

The next lines start with results.

| IC50 [3] [molar ratio] | SMILES | Activity (Raji [1]) [%] | viability at 10 molar ratio [2] [%] | Activity (Raji [4]) [%] | ID50 (Mus musculus) [mg] | viability at 500 molar ratio [5] [%] | viability at 1000 molar ratio [6] [%] | viability at 100 molar ratio [7] [%] | Activity (Raji [8]) [%] | Activity (Raji [9]) [%] |
| --- | --- | --- | --- | --- | --- | --- | --- | --- | --- | --- |
| 585 | COc1cc(-c2oc3cc(O)cc(O)c3c(=O)c2O[C@@H]2O[C@H](CO[C@@H]3O[C@@H](C)[C@H](O)[C@@H](O)[C@H]3O)[C@@H](O)[C@H](O)[C@H]2O)ccc1O [NARCISSIN] | 100 | > 80 | 16.3 | – | > 80 | 70 | > 80 | 84.3 | 62.4 |
| 570 | O=c1c(O[C@@H]2O[C@H](CO)[C@@H](O)[C@H](O)[C@H]2O)c(-c2ccc(O)c(O)c2)oc2cc(O)cc(O)c12 [ISOQUERCETIN] | 100 | > 80 | 14.1 | – | > 80 | 70 | > 80 | 78.5 | 58 |
| 397 | CC1=C(/C=C/C(C)=C/C=C/C(C)=C/C=C/C=C(C)/C=C/C=C(C)/C=C/C2=C(C)CCCC2(C)C)C(C)(C)CCC1 [BETA CAROTENE] | 100 | > 80 | 8.6 | – | > 80 | – | > 80 | – | – |
| 475 | CC1(C)CC[C@]2(C(=O)O[C@@H]3O[C@H](CO)[C@@H](O)[C@H](O)[C@H]3O)CC[C@]3(C)C(=CC[C@@H]4[C@@]5(C)CC[C@H](O[C@@H]6O[C@H](C(=O)O)[C@@H](O)[C@H](O[C@@H]7O[C@H](CO)[C@H](O)[C@H](O)[C@H]7O)[C@H]6O)C(C)(C)[C@@H]5CC[C@]43C)[C@@H]2C1 [CALENDULAGYCOSIDE C] | 100 | > 80 | 13.2 | 0.2 | > 80 | 70 | > 80 | 73.1 | 51 |
| 484 | CC1(C)CC[C@]2(C(=O)O[C@@H]3O[C@H](CO)[C@@H](O)[C@H](O)[C@H]3O)CC[C@]3(C)C(=CC[C@@H]4[C@@]5(C)CC[C@H](O[C@@H]6O[C@H](C(=O)O)[C@@H](O)[C@H](O[C@@H]7O[C@H](CO)[C@H](O)[C@H](O)[C@H]7O)[C@H]6O[C@@H]6O[C@H](CO)[C@@H](O)[C@H](O)[C@H]6O)C(C)(C)[C@@H]5CC[C@]43C)[C@@H]2C1 [CALENDULAGYCOSIDE A] | 75.3 | > 80 | 15.8 | 0.32 | > 80 | 70 | > 80 | 75.3 | 52.3 |
| 578 | C[C@@H]1O[C@@H](OC[C@H]2O[C@@H](Oc3c(-c4ccc(O)c(O)c4)oc4cc(O)cc(O)c4c3=O)[C@H](O)[C@@H](O)[C@@H]2O)[C@H](O)[C@H](O)[C@H]1O [RUTIN] | 100 | > 80 | – | – | > 80 | 70 | > 80 | – | – |
| 487 | COC(=O)[C@H]1O[C@@H](O[C@H]2CC[C@]3(C)[C@H]4CC=C5[C@@H]6CC(C)(C)CC[C@]6(C(=O)O[C@@H]6O[C@H](CO)[C@@H](O)[C@H](O)[C@H]6O)CC[C@@]5(C)[C@]4(C)CC[C@H]3C2(C)C)[C@H](O[C@@H]2O[C@H](CO)[C@@H](O)[C@H](O)[C@H]2O)[C@@H](O[C@@H]2O[C@H](CO)[C@H](O)[C@H](O)[C@H]2O)[C@@H]1O | 100 | > 80 | 16 | 0.06 | > 80 | 70 | > 80 | 77.8 | 53.6 |
| 592 | COc1cc(-c2oc3cc(O)cc(O)c3c(=O)c2O[C@@H]2O[C@H](CO[C@@H]3O[C@@H](C)[C@H](O)[C@@H](O)[C@H]3O)[C@@H](O)[C@H](O)[C@H]2O[C@@H]2O[C@@H](C)[C@H](O)[C@@H](O)[C@H]2O)ccc1O | 100 | > 80 | 19.6 | – | > 80 | 70 | > 80 | 86 | 64.8 |
